Results on twelve compounds are retold here after ChEMBL document CHEMBL1268908, “Design, synthesis, radiolabeling, and in vivo evaluation of carbon-11 labeled N-[2-[4-(3-cyanopyridin-2-yl)piperazin-1-yl]ethyl]-3-methoxybenzamide, a potential positron emission tomography tracer for the dopamine D(4) receptors” (J Med Chem, 2010).

The source made the active and inactive calls. The rule behind the calls is not given here.

In general, logP refers to the decadic logarithm of the partition coefficient of the neutral form, usually between octanol and water. The low end stands for a more hydrophilic compound, the high end for a more lipophilic compound. Broadly, the pKa is the pH at which an ionisable group is half protonated. High values mean a weaker acid or stronger base, low ones a stronger acid or weaker base. The term Ki denotes a measure of affinity in units of concentration, obtained from inhibition or displacement. As a reminder, the logD is lipophilicity at a set pH, counting ionised and neutral species.

Series [1] is described as follows: Lipophilicity, log P of the compound. The settings on record: octanol/water. Type of series: physicochemical.
A short description of series [2]: Dissociation constant, pKa of the compound. Type of series: physicochemical.
A further series concerns the target T1, D(4) dopamine receptor (Rattus norvegicus, UniProt P30729).
T1 sequence (P30729 whole entry): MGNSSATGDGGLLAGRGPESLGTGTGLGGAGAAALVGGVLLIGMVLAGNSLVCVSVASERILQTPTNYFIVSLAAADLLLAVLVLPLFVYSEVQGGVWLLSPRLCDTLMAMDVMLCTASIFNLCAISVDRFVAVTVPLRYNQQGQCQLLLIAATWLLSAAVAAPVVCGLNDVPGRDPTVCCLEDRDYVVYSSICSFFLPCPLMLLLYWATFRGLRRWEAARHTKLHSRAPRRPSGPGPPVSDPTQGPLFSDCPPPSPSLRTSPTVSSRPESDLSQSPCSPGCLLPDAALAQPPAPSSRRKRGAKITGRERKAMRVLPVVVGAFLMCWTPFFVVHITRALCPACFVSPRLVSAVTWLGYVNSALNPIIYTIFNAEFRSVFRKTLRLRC
Nature of the series: Displacement of [3H]MSP from rat dopamine D4 receptor expressed in HEK293 cells after 90 mins by scintillation counting. Type of series: cell-based. An outline of the steps:
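Competition binding on fresh membranes from HEK293 cells stably expressing rat D4 receptor, with about […] [3H]methylspiperone for 90 min at 25 °C in 50 mM Tris pH 7.4; (+)-butaclamol defined nonspecific binding. Filtered and scintillation counted. IC50 converted to Ki by Cheng–Prusoff; triplicates, 3–4 experiments.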
A general note: Loss of bound radioactivity is the signal in a displacement assay; it reports binding, not function.

Series [3] concerns the target D(2) dopamine receptor (Rattus norvegicus) (UniProt P61169). Nature of the series: Displacement of [3H]MSP from rat dopamine D2L receptor expressed in HEK293 cells at 1 uM after 90 mins by scintillation counting. Type of series: cell-based. In outline:
(§1)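 HEK293 membranes stably expressing rat D2 or human 5-HT1A, 5-HT2A or 5-HT2C receptors, used fresh. Incubated 90 min at 25 °C in 50 mM Tris pH 7.4 with about […] radioligand and 1 μM compound (DMSO or DMF stock diluted ≥1:1000). Nonspecific binding defined by (+)-butaclamol for D2, NAN-190 for 5-HT1A and mianserin for 5-HT2A/2C. PEI-GF/C filtration, scintillation count; % displacement from triplicates, 3–4 repeats.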

The target of series [4] is Sigma non-opioid intracellular receptor 1 (Homo sapiens) (UniProt Q99720). Nature of the series: Displacement of [3H](+)-pentazocine from human sigma 1 receptor expressed in MCF7 cells at 1 uM after 180 mins by scintillation counting. The series is classed as cell-based. An outline of the steps: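 Membranes from MCF-7 cells stably expressing cloned human σ1 receptor, 0.01–0.05 mg/mL protein, in 50 mM Tris pH 8.0. Incubated 180 min at 37 °C with shaking with 1 nM [3H]-(+)-pentazocine and 1 μM compound; BD1063 defined nonspecific binding. Filtered on PEI-treated GF/C, washed with ice-cold buffer, scintillation counted; triplicates, 3–4 experiments.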
Chain of Sigma non-opioid intracellular receptor 1 (Homo sapiens) (Q99720 whole entry): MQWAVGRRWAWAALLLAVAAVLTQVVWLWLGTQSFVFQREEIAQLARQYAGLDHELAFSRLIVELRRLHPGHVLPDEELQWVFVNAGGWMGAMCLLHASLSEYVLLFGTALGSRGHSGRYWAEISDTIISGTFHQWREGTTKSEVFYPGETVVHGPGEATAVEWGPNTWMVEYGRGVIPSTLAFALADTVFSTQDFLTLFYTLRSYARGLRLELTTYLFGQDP

For series [5], the target named is D(3) dopamine receptor (Homo sapiens) (UniProt P35462). Nature of the series: Displacement of [3H]MSP from human dopamine D3 receptor expressed in CHO-K1 cells at 1 uM after 90 mins by scintillation counting. The series is classed as cell-based. An outline of the steps: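 Frozen CHO-K1 membranes carrying human D3 receptor, incubated with about […] [3H]methylspiperone and 1 μM compound for 90 min at 25 °C in 50 mM Tris pH 7.4. Nonspecific binding defined with 5 μM 7-OH-DPAT. Filtered on PEI-treated GF/C and scintillation counted; triplicate points, experiment repeated 3–4 times.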
Chain of D(3) dopamine receptor (Homo sapiens) (P35462 whole entry): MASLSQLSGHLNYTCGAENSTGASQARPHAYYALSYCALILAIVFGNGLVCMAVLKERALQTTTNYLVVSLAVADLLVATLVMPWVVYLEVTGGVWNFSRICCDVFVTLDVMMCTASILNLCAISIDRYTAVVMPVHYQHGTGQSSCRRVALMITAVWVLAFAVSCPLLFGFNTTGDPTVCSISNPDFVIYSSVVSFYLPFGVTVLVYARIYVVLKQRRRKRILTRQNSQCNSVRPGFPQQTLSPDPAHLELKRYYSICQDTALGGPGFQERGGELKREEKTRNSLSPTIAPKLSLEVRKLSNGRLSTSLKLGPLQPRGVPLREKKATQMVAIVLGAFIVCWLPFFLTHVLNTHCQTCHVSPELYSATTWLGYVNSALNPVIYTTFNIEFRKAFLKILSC

Series [6] addresses T2, 5-hydroxytryptamine receptor 1A (Homo sapiens) (UniProt P08908).
T2 sequence (whole entry): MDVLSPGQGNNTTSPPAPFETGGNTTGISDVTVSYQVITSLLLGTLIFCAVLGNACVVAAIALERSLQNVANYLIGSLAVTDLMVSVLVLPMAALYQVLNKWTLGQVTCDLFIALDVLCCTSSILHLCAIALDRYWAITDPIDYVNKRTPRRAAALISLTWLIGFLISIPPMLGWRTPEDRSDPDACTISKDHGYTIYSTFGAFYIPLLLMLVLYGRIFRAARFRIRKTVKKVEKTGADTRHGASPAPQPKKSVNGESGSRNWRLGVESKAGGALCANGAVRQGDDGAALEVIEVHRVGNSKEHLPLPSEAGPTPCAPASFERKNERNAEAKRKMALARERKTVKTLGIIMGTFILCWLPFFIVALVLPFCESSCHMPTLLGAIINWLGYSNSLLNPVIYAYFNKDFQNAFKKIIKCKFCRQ
In words: Displacement of [3H]MPPF from human 5HT1A receptor expressed in HEK293 cells at 1 uM after 90 mins by scintillation counting. The series is classed as cell-based. In outline: as §1

The target of series [7] is 5-hydroxytryptamine receptor 2A (Homo sapiens) (UniProt P28223). In words: Displacement of [3H]MSP from human 5HT2A receptor expressed in HEK293 cells at 1 uM after 90 mins by scintillation counting. The series is classed as cell-based. An outline of the steps: as §1
Chain of 5-hydroxytryptamine receptor 2A (Homo sapiens) (P28223 whole entry): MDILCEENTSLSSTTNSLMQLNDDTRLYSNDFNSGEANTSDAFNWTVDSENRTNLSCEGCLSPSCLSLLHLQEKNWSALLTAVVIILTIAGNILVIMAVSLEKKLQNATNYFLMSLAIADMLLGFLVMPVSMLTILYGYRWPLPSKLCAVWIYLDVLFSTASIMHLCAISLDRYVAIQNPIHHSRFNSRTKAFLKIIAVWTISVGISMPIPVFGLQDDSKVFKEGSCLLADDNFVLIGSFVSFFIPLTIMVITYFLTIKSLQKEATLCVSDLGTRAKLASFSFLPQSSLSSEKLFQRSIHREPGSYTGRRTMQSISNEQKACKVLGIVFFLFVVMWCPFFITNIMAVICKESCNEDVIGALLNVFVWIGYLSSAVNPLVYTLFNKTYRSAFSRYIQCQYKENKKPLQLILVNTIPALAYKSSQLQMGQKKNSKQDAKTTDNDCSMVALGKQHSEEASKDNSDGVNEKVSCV
The target in series [8] is T3, 5-hydroxytryptamine receptor 2C (Homo sapiens) (UniProt P28335).
T3 sequence (whole entry): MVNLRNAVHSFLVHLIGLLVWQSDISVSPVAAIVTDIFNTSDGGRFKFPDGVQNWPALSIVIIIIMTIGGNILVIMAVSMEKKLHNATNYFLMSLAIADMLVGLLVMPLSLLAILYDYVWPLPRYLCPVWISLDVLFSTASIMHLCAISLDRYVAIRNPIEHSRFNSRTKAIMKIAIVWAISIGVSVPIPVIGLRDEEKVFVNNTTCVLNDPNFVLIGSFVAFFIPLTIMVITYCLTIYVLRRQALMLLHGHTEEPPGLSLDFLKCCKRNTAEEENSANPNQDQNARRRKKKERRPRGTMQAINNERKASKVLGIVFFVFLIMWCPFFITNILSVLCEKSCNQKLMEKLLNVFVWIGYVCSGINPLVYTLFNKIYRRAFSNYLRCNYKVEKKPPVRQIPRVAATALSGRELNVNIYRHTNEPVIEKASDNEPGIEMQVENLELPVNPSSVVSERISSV
In words: Displacement of [3H]mesulergine from human 5HT2C receptor expressed in HEK293 cells at 1 uM after 90 mins by scintillation counting. Type of series: cell-based. An outline of the steps:
as §1

The target of series [9] is T4, D(4) dopamine receptor (Rattus norvegicus) (UniProt P30729).
T4 sequence (whole entry): T1 sequence (P30729 whole entry)
Nature of the series: Agonist activity at rat dopamine D4 receptor expressed in HEK293 cells assessed as decrease in forskolin-stimulated levels of cAMP accumulation up to 10 uM. The series is classed as functional, cell-based. A general note: Changes in cAMP serve as a functional read-out for many G protein-coupled receptors.

Series [10] can be described thus: Drug level in CD1 mouse plasma at 10 mg/kg, ip after 30 mins. The series is classed as ADME, organism-based. The arrangement: dose 10 mg/kg, route intraperitoneal. The settings on record: read-out: Drug uptake.
Series [11] is described as follows: Drug level in CD1 mouse brain at 10 mg/kg, ip after 30 mins. The series is classed as ADME, organism-based. The arrangement: dose 10 mg/kg, route intraperitoneal. The settings on record: read-out: Drug uptake.
The test system of a further series is Plasma. Nature of the series: Drug level in CD1 mouse plasma at 10 mg/kg, ip after 30 to 60 mins. The series is classed as ADME, organism-based. Set-up: dose 10 mg/kg, route intraperitoneal. The settings on record: in vivo. An outline of the steps: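 Male CD1 mice, 25–30 g, given 10 mg/kg ip in ethanol/PEG 40/saline (10:40:50). Killed at 15–240 min. Plasma (0.2 mL) alkalinised and extracted into dichloromethane with a 1-(2-thiazolyl)piperazine internal standard, then run on gradient reversed-phase HPLC-UV at 264 nm; quantification limit about 100 ng/mL. Mean ± SD, n = 3.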

Series [12] deals with Cannabinoid receptor 1 (Rattus norvegicus) (UniProt P20272). Nature of the series: Displacement of [3H]CP55940 from CB1 receptor in rat brain at 1 uM after 180 mins by scintillation counting.
Chain of Cannabinoid receptor 1 (Rattus norvegicus) (P20272 whole entry): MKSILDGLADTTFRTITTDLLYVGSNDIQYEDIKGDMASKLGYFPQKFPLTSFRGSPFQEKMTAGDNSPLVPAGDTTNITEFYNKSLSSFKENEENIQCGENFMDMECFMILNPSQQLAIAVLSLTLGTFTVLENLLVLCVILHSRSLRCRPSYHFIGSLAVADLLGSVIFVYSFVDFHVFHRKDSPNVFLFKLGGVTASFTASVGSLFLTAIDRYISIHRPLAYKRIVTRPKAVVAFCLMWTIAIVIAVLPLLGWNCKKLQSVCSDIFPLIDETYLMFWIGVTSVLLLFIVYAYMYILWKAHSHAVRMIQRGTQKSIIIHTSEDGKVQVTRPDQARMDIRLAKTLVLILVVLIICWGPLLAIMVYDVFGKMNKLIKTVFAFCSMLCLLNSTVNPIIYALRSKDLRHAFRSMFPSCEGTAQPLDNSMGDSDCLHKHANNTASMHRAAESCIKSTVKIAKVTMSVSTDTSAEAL
The nature of series [13]: Drug level in CD1 mouse plasma at 10 mg/kg, ip after 15 mins. The series is classed as ADME, organism-based. Set-up: dose 10 mg/kg, route intraperitoneal. The settings on record: read-out: Drug uptake.
The nature of series [14]: Drug level in CD1 mouse brain at 10 mg/kg, ip after 15 mins. Set-up: dose 10 mg/kg, route intraperitoneal. The following applies: read-out: Drug uptake. Type of series: ADME, organism-based.
The nature of series [15]: Distribution coefficient, log D of the compound at pH 7.4. Type of series: physicochemical. The settings on record: octanol/water.

Chain of D(2) dopamine receptor (Rattus norvegicus) (P61169 whole entry): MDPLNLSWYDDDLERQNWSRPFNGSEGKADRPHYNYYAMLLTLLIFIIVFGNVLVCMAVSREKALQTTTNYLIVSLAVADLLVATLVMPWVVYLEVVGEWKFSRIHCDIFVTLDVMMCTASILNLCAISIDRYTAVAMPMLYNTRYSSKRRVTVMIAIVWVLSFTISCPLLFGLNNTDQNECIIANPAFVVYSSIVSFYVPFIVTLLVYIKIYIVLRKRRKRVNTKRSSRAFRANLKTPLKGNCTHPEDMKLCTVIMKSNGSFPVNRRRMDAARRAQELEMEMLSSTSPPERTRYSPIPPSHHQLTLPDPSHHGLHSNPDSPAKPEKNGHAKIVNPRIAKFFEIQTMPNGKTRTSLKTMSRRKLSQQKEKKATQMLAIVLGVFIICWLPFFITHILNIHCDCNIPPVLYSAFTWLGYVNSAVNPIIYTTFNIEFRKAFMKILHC

`O=C(NCCN1CCN(c2ccc(Cl)cn2)CC1)c1ccc(F)cc1`: the logP in series [1] was found to be 3.42. Also, the pKa in series [2] came to 6.58. The compound further returned an inhibition constant (Ki) on D(4) dopamine receptor of 2.92 nM. The values for the Activity in series [3] and in [4] were 43% and 33%, respectively.
In the case of `COc1cccc(C(=O)NCCN2CCN(c3ncccc3C#N)CC2)c1`, in series [1], the logP is 2.55. The compound further gave a pKa in [2] of 6.71. Besides, affinity at D(4) dopamine receptor was put at a Ki of 1.52 nM. Besides, the Activity was 4.4% in [3]; 8.3% in series [4]; 5.1% in series [5]; 9.3% in [6]; 24% in [7]; 3.2% in series [8]. For the same compound, the Activity in series [12] turned out to be 6.5%. The result in [9] was Active. In addition, the concentration at 0.5 h is 370 ng/mL in series [10] and 140 ng/g in [11]. For the same compound, the Drug uptake in the series on Plasma turned out to be 0.1 µg/mL.
`COc1cccc(C(=O)NCCN2CCN(c3ccc(Cl)cn3)CC2)c1` yielded a logP in [1] of 3.29. Further, the pKa in [2] is 6.45. Besides, in series [4], the Activity amounted to 15%.
With `COc1cccc(C(=O)NCCN2CCN(c3noc4ccccc34)CC2)c1`, in series [2], the pKa amounted to 6.24. At D(4) dopamine receptor, this compound yielded a Ki of 1.93 nM. Also, the Activity in series [3] turned out to be 84%; in [4], 13%.
Take `N#Cc1cccnc1N1CCN(CCNC(=O)c2ccc(F)cc2)CC1`: the logP in series [1] came out at 2.37. This compound also showed a pKa in series [2] of 6.4. The same compound had a Ki on D(4) dopamine receptor of 0.93 nM. Moreover, the Activity in series [3] amounted to 32%; in series [4], 1%; in series [5] it was 7.2%; in [6], 29%; in [7], 53%; in series [8] it was 0%. In addition, in series [12], the Activity stood at 9.9%. For the same compound, the result in series [9] was Active. The concentration at 0.25 h turned out to be 130 ng/mL in series [13] and 470 ng/g in series [14]. Further, the Drug uptake with Plasma is less than 0.1 µg/mL.
Take `Cc1ccc(N2CCN(CCNC(=O)c3ccc(F)cc3)CC2)cc1`: the pKa in [2] is 6.31. For the same compound, the Ki at D(4) dopamine receptor is 2.64 nM. In addition, the figures for the Activity in [3] and in series [4] were 29% and 21%, respectively.
As to `O=C(NCCN1CCN(c2ccc(Cl)cc2)CC1)c1ccc(F)cc1`, the logP in [1] is 3.75. The pKa in series [2] worked out at 6.46. This compound came in with a Ki at D(4) dopamine receptor of 1.76 nM. Besides, the Activity was 48% in [3] and 29% in [4].
In [2], `COc1cccc(C(=O)NCCN2CCN(c3ccc(Cl)cc3)CC2)c1` yielded a pKa of 6.19. The same compound had a Ki at D(4) dopamine receptor of 4.97 nM. Besides, the Activity in series [3] came out at 7.8%; in series [4] it was 22%.
Turning to `COc1cccc(C(=O)NCCN2CCN(c3ccc(C)cc3)CC2)c1`, the logD in series [15] is 2.78. Moreover, the pKa in [2] was determined as 6.46. In addition, the Activity in series [4] stood at 7.2%.
As for `O=C(NCCN1CCN(c2noc3ccccc23)CC1)c1ccc(F)cc1`, the log partition coefficient (logP) in series [1] worked out at 3.79. The compound also showed a pH-dependent lipophilicity (logD) in series [15] of 3.75. Further, the pKa in series [2] is 6.43. The same compound gave a Ki on D(4) dopamine receptor of 0.34 nM. Besides, the Activity in series [3] was found to be 89%; in [4] it was 21%.
For `COc1cccc(C(=O)NCCN2CCN(c3ccc(C#N)cc3)CC2)c1`, the affinity at D(4) dopamine receptor corresponds to a Ki of 63.9 nM. Further, the Activity in series [3] was 0%; in series [4], 27%.
Compound `N#Cc1ccc(N2CCN(CCNC(=O)c3ccc(F)cc3)CC2)cc1` showed a logP in series [1] of 3.07. Further, the pKa in series [2] came to 6.43. The compound further gave a Ki on D(4) dopamine receptor of 32.7 nM. In addition, the results for the Activity in [3] and in [4] were 0% and 4.6%, respectively.
